Published values gathered from unrelated publications.
Cell line: HeLa
Observed: cell growth or viability

CC(C)CCOc1cc(C(=O)C[n+]2ccn(CCC(C)C)c2)c(OCCC(C)C)c2ccccc12  IC50 (MTT; 24 h): 10.1 µM
CSc1ccccc1-c1ccc(C(N)=O)c2[nH]c3c(c12)CC(N)CC3 (stereo not drawn)  IC50: 0.21 µM
Fc1ccccc1Nc1nc(-c2ccncc2)nc2c1CNCC2  IC50 (MTT): > 100 µM
O=C(Cn1cc(COc2ncnc3[nH]cnc23)nn1)Nc1ccc([N+](=O)[O-])cc1  IC50 (MTT): 10.4 µM
S=C(N/N=C/c1cccc2cc3ccccc3nc12)Nc1ccccc1  IC50 (MTT; 48 h): 28.3 µM
CN1CCc2c(c3ccccc3n2Cc2ccc(C(=O)NO)cc2)C1  IC50 (CCK-8; 48 h): 17.6 µM
CC(C)CNC(=S)N/N=C/c1cccc2cc3ccccc3nc12  IC50 (MTT; 48 h): 25.5 µM
CC(C)CCOc1cc(C[n+]2cn(CCC(C)C)c3cc(-c4ccccc4)c(-c4ccccc4)cc32)c(OCCC(C)C)c2ccccc12  IC50 (MTT; 24 h): 11.2 µM
CN1C(=O)C(=O)c2cc3c(c4c2c1cc1ccccc14)OCO3  IC50 (MTT; 75 h): 56.9 µM
CNC(=S)N/N=C/c1cccc2cc3ccccc3nc12  IC50 (MTT; 48 h): 21.8 µM
CN(C)c1ccc(Nc2nc(-c3ccncc3)nc3c2CC(N)CC3)cc1 (stereo not drawn)  IC50 (MTT): 38.2 µM
CC(C)CCOc1cc(C[n+]2c(-c3ccccc3)n(CCC(C)C)c3ccccc32)c(OCCC(C)C)c2ccccc12  IC50 (MTT; 24 h): 7.3 µM
CN(C)c1cccc(Nc2nc(-c3ccncc3)nc3c2CNCC3)c1  IC50 (MTT): 32.4 µM
COc1cccc2c1C(=O)c1c(O)c3c(c(O)c1C2=O)C[C@@](O)(C(=O)CO)C[C@@H]3O[C@H]1C[C@H](N)[C@H](O)[C@H](C)O1  IC50: 0.03 µM
CCC(=CCc1c(O)cc2c(c1O)C(=O)CC(c1ccc(O)cc1)O2)CC (stereo in doubt)  IC50 (MTT): 19.1 µM
COc1ccc(-c2n(CCC(C)C)c3ccccc3[n+]2Cc2cc(OCCC(C)C)c3ccccc3c2OCCC(C)C)cc1  IC50 (MTT; 24 h): 10.9 µM
COc1cccc2c1C(=O)c1c(O)c3c(c(O)c1C2=O)C[C@@](O)(C(=O)CO)C[C@@H]3O[C@H]1C[C@H](N)[C@H](O)[C@H](C)O1  IC50 (MTT; 48 h): 0.2 µM
CC(C)CCn1c[n+](CC(=O)c2cc(OC(C)C)c3ccccc3c2OC(C)C)c2ccccc21  IC50 (MTT; 24 h): 12.9 µM
Cc1sc2c(c1C)C(c1ccc(Cl)cc1)=N[C@@H](CC(=O)NCCCCNC(=O)COc1cccc3c1C(=O)N(C1CCC(=O)NC1=O)C3=O)c1nnc(C)n1-2 (stereo partly drawn)  IC50 (CCK-8; 72 h): > 10 µM
CCC(=CCc1c(O)cc2c(c1O)C(=O)C[C@H](c1ccccc1O)O2)CC  IC50 (MTT): 37.4 µM
Cc1ccc(NC(=O)Cn2cc(COc3ncnc4[nH]cnc34)nn2)c(C)c1  IC50 (MTT): 21.4 µM
COC(C)c1n(CCC(C)C)c2ccccc2[n+]1Cc1cc(OCCC(C)C)c2ccccc2c1OCCC(C)C (stereo not drawn)  IC50 (MTT; 24 h): 5.7 µM
CN(C)C(=S)[N-]N=C(c1ccccn1)c1ccccn1.[O]=[V+]=[O]  IC50 (MTT; 48 h): 42.9 µM
CC(C)CCOc1cc(C(=O)C[n+]2cn(C)c3ccccc32)c(OCCC(C)C)c2ccccc12  IC50 (MTT; 24 h): 13.9 µM
COc1cc([C@@H]2c3cc4c(cc3[C@@H](O[C@@H]3O[C@@H]5CO[C@@H](C)O[C@H]5[C@H](O)[C@H]3O)[C@H]3COC(=O)[C@H]23)OCO4)cc(OC)c1O  IC50 (MTT; 48 h): 3.9 µM
CC(C)CCOc1cc(C[n+]2cn(CCC(C)C)c3cc(Br)c(Br)cc32)c(OCCC(C)C)c2ccccc12  IC50 (MTT; 24 h): 7.2 µM
COc1cccc2c1C(=O)c1c(O)c3c(c(O)c1C2=O)C[C@@](O)(C(=O)CO)C[C@@H]3O[C@H]1C[C@H](N)[C@H](O)[C@H](C)O1  IC50 (MTT): 6.89 µM
